Test results from ChEMBL document CHEMBL1139082, “A potent and orally active HIV-1 integrase inhibitor” (Bioorg Med Chem Lett, 2007).
Values after ≈ are worked out from the molar mass of the structure shown. Active and inactive are the calls of the source. No cut-off for these calls is given here.

Columns and labels:
[1] = molecular target: Human immunodeficiency virus type 1 integrase (Human immunodeficiency virus 1, UniProt Q7ZJM1); assay: Inhibition of HIV1 recombinant integrase catalyzed strand transfer activity
Sequence of Human immunodeficiency virus type 1 integrase (Q7ZJM1 whole entry): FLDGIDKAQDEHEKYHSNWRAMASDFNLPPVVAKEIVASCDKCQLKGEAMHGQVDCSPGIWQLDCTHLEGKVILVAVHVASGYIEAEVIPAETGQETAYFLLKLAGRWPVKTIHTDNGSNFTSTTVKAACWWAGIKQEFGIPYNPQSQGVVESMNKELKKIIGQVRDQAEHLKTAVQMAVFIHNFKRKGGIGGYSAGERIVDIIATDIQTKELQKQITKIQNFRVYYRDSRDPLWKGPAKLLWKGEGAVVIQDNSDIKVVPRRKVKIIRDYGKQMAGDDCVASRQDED

[2] = Partition coefficient, log P at pH 7.4; assay type: physicochemical; details: octanol/water
Method in brief: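 Octanol/buffer partition measured by HPLC at each compound's maximum absorbance. Log P = log[(octanol area × octanol dilution)/(buffer area × buffer dilution)].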

[3] = system: Human immunodeficiency virus 1; assay: Antiviral activity against HIV1 3B in MT4 cells assessed as decrease in HIV1 p24 core antigen in presence of FBS; assay type: functional; details: Human immunodeficiency virus 1, 3B
Method in brief: (§1)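 MT-4 human T-lymphoid cells infected with HIV-1 IIIb, cultured with increasing inhibitor concentrations; readout is the decrease in p24 core antigen. IC95 is the concentration giving 95% inhibition of viral growth versus control. Line 1 used 10% fetal bovine serum; line 2 used 50% normal human serum. n ≥ 2; lower limit ~7 nM; SD ~2-fold.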

[4] = system: Human immunodeficiency virus 1; assay: Antiviral activity against HIV1 3B in MT4 cells assessed as decrease in HIV1 p24 core antigen in presence of normal human serum; assay type: functional; details: Human immunodeficiency virus 1, 3B; method in brief: as §1
Homo sapiens = species: Homo sapiens; assay: Protein binding in human plasma by ultrafiltration method; details: read-out: PB (converted)
Plasma = assay: Fraction unbound in human plasma after 30 mins by ultracentrifugation method; assay type: ADME, cell-free; details: 0.5 h
Method in brief: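 14C-labelled compound was spiked into human plasma (pH 7.4) at final 1, 5 and 20 µM and incubated 30 min at 37 °C. Ultracentrifugation at 180,000g, 37 °C, overnight (~18 h). Supernatant aliquots were counted by liquid scintillation with quench correction; fu (%) = dpm in protein-free fraction / dpm in original plasma × 100.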

[5] = Clearance in rat at 2 mg/kg, iv; assay type: ADME, organism-based; set-up: dose 2 mg/kg, route intravenous; details: in vivo
Method in brief: (§2)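 Rats received the sodium salt intravenously at 2 mg/kg, dissolved in DMSO. Half-life (h) and clearance (mL/min/kg) were derived after iv administration.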

[6] = Half life in rat at 2 mg/kg, iv; assay type: ADME, organism-based; set-up: dose 2 mg/kg, route intravenous; details: in vivo; method in brief: as §2
[7] = Oral bioavailability in rhesus monkey at 1 mg/kg; assay type: ADME, organism-based, Macaca mulatta; details: in vivo
Method in brief: (§3)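 Sodium salt was ground and given orally at 1 mg/kg to dogs and rhesus monkeys as a 0.5% aqueous methylcellulose suspension. Percent bioavailability was taken after oral administration.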

[8] = system: Human immunodeficiency virus 1; assay: Antiviral activity against HIV1 with integrase T66l/M154l mutant; assay type: functional, organism-based
Method in brief: (§4)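 HIV-1 carrying site-directed integrase mutations (mutations first seen in serial cell-culture passage under integrase inhibitors) tested in cell culture. Activity is expressed as fold loss in efficacy relative to wild-type virus.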

[9] = system: Human immunodeficiency virus 1; assay: Antiviral activity against HIV1 with integrase T125K mutant; assay type: functional, organism-based; method in brief: as §4
[10] = system: Human immunodeficiency virus 1; assay: Antiviral activity against HIV1 with integrase F121Y mutant; assay type: functional, organism-based; method in brief: as §4
[11] = system: Human immunodeficiency virus 1; assay: Antiviral activity against HIV1 with integrase N155S mutant; assay type: functional, organism-based; method in brief: as §4
[12] = system: Human immunodeficiency virus 1; assay: Antiviral activity against HIV1 with integrase T66l/S153Y mutant; assay type: functional, organism-based; method in brief: as §4
[13] = Clearance in dog at 1 mg/kg, iv; assay type: ADME, organism-based, Canis lupus familiaris; set-up: dose 1 mg/kg, route intravenous; details: in vivo
Method in brief: (§5)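 Dog and rhesus monkeys were given sodium salt intravenously at 1 mg/kg, dissolved in DMSO. Half-life (h) and clearance (mL/min/kg) were derived from plasma concentrations after iv dosing.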

[14] = Solubility at pH 7.4 by equilibrium solubility assay; assay type: physicochemical; details: buffer
Method in brief: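 Crystalline drug was suspended in 10 mM sodium phosphate, pH 7.4, and equilibrated at room temperature for 5 days. Aliquots were centrifuged 15,000 rpm for 15 min. Solution concentration was measured by HPLC at days 2 and 5 and taken as solubility.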

[15] = Half life in rhesus monkey at 1 mg/kg, iv; assay type: ADME, organism-based, Macaca mulatta; set-up: dose 1 mg/kg, route intravenous; details: in vivo; method in brief: as §5
[16] = Oral bioavailability in dog at 1 mg/kg; assay type: ADME, organism-based, Canis lupus familiaris; details: in vivo; method in brief: as §3
[17] = Oral bioavailability in rat at 10 mg/kg; assay type: ADME, organism-based; details: in vivo
Method in brief: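 Sodium salt was ground and given orally to rats at 10 mg/kg as a 1% aqueous methylcellulose solution/suspension. Percent bioavailability was taken after oral administration.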

[18] = system: Human immunodeficiency virus 1; assay: Antiviral activity against HIV1 with integrase V151l mutant; assay type: functional, organism-based; method in brief: as §4
[19] = Half life in dog at 1 mg/kg, iv; assay type: ADME, organism-based, Canis lupus familiaris; set-up: dose 1 mg/kg, route intravenous; details: in vivo; method in brief: as §5
[20] = system: Human immunodeficiency virus 1; assay: Antiviral activity against HIV1 with integrase […] mutant; assay type: functional, organism-based; method in brief: as §4
[21] = Clearance in rhesus monkey at 1 mg/kg, iv; assay type: ADME, organism-based, Macaca mulatta; set-up: dose 1 mg/kg, route intravenous; details: in vivo; method in brief: as §5

| IC50 [1] | logD [2] | fraction unbound (Homo sapiens) | Structure (SMILES) | IC95 [3] | IC95 [4] | further results |
| --- | --- | --- | --- | --- | --- | --- |
| 110 nM | 1 | 0.1 | CN(C)C(=O)c1cc(F)ccc1CNC(=O)c1nc(N2CCCCS2(=O)=O)c2cccnc2c1O | 23 nM | 63 nM |  |
| 14 nM | 1 | 0.06 | CN(C)C(=O)Cc1ccccc1CNC(=O)c1nc(N2CCCCS2(=O)=O)c2cccnc2c1O | 167 nM | 1000 nM |  |
| 51 nM | 1.4 | 0.02 | CNC(=O)c1cc(F)ccc1CNC(=O)c1ncc2cccnc2c1O |  | 1040 nM |  |
| 10 nM | 1.9 |  | O=C(NCc1ccccc1)c1nc(N2CCCCS2(=O)=O)c2cccnc2c1O | 125 nM | 1000 nM |  |
| 7 nM | 1 | 0.08 | CNC(=O)Cc1ccccc1CNC(=O)c1nc(N2CCCCS2(=O)=O)c2cccnc2c1O | 109 nM | 438 nM |  |

The next lines start with the compound.

| Structure (SMILES) | IC50 [1] | logD [2] | fraction unbound (Homo sapiens) | IC95 [3] | IC95 [4] | further results |
| --- | --- | --- | --- | --- | --- | --- |
| CNC(=O)c1cc(F)ccc1CN[14C](=O)c1nc(N2CCCCS2(=O)=O)c2cccnc2c1O |  |  |  |  |  | Activity (Plasma): 15% |
| CNC(=O)c1cc(F)ccc1CNC(=O)c1nc(N2CCCCS2(=O)=O)c2cccnc2c1O | 10 nM | 1.6 | 0.08 | 7 nM | 16 nM | clearance [5]: 8.6 mL/min/kg; half-life [6]: 1.2 h; bioavailability [7]: 23%; Activity [8]: Active; Activity [9]: Active; Activity [10]: Active; Activity [11]: Active; Activity [12]: Active; clearance [13]: 2.8 mL/min/kg; solubility thermodynamic [14]: 2.3 µg/mL (≈ 4.72 µM); half-life [15]: 1.4 h; bioavailability [16]: 65%; bioavailability [17]: 45%; Activity [18]: Active; half-life [19]: 1.8 h; Activity [20]: Active; clearance [21]: 18.3 mL/min/kg |
| CN(C)S(=O)(=O)c1cc(F)ccc1CNC(=O)c1nc(N2CCCCS2(=O)=O)c2cccnc2c1O | 30 nM | 1.9 | 0.03 | 16 nM | 94 nM |  |
| O=C(NCc1ccc(F)cc1)c1ncc2cccnc2c1O |  | 2.4 | 0.01 |  | 5000 nM |  |
| CNS(=O)(=O)c1cc(F)ccc1CNC(=O)c1nc(N2CCCCS2(=O)=O)c2cccnc2c1O | 45 nM | 1.9 | 0.01 | < 8 nM | 125 nM |  |
| O=[14C](NCc1ccc(F)cc1)c1nc(N2CCCCS2(=O)=O)c2cccnc2c1O |  |  |  |  |  | Activity (Plasma): 1.5% |
| O=C(NCc1ccc(F)cc1)c1nc(N2CCCCS2(=O)=O)c2cccnc2c1O |  | 2.1 |  | 15 nM | 102 nM | clearance [5]: 2.8 mL/min/kg; half-life [6]: 1.2 h; bioavailability [7]: 51%; Activity [8]: Active; Activity [9]: Active; Activity [10]: Active; Activity [11]: Active; Activity [12]: Active; clearance [13]: 2 mL/min/kg; Solubility [14]: 0.21 µg/mL (≈ 0.488 µM); half-life [15]: 0.7 h; bioavailability [16]: 24%; bioavailability [17]: 41%; Activity [18]: Active; half-life [19]: 2.9 h; Activity [20]: Active; clearance [21]: 6.6 mL/min/kg |
